Test results published in ChEMBL document CHEMBL4765360, “Design, synthesis and biological evaluation of novel potent STAT3 inhibitors based on BBI608 for cancer therapy” (Eur J Med Chem, 2020).
The source made the active and inactive calls. No cut-off for these calls is given here.

Assays:
MDA-MB-231 [1] = test: Antiproliferative activity against human MDA-MB-231 cells overexpressing STAT3 assessed as reduction in cell growth incubated for 48 hrs by CCK-8 assay; type: functional, cell-based; settings: MDA-MB-231, 48 h
Method in brief: (§1)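 Cells seeded at 5000-7000/well and allowed to settle for 8 h at 37 °C, 5% CO2. Graded compound concentrations were then added in triplicate (DMSO <0.1%) for 48 h. Medium was replaced with 10% CCK-8 for 4 h (MDA-MB-231, MDA-MB-468) or 1 h (HepG2), and A450 was read. IC50 is mean ± SD of at least three independent experiments. HepG2 was grown in high-glucose DMEM with 10% FBS.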

HepG2 = test: Antiproliferative activity against human HepG2 cells overexpressed STAT3 assessed as reduction in cell growth incubated for 48 hrs by CCK-8 assay; type: functional, cell-based; settings: HepG2, 48 h; method in brief: as §1
MDA-MB-468 = test: Antiproliferative activity against human MDA-MB-468 cells overexpressing STAT3 assessed as reduction in cell growth incubated for 48 hrs by CCK-8 assay; type: functional, cell-based; settings: MDA-MB-468, 48 h; method in brief: as §1
[2] = biological target: T1, Signal transducer and activator of transcription 1-alpha/beta (Homo sapiens) (UniProt P42224); test: Inhibition of STAT1 in human MDA-MB-231 cells assessed as reduction in STAT1 Y701 phosphorylation at 0.75 to 3 uM incubated for 24 hrs by Western blot analysis; type: cell-based; settings: dose 0.75-3 µM
T1 sequence (whole entry): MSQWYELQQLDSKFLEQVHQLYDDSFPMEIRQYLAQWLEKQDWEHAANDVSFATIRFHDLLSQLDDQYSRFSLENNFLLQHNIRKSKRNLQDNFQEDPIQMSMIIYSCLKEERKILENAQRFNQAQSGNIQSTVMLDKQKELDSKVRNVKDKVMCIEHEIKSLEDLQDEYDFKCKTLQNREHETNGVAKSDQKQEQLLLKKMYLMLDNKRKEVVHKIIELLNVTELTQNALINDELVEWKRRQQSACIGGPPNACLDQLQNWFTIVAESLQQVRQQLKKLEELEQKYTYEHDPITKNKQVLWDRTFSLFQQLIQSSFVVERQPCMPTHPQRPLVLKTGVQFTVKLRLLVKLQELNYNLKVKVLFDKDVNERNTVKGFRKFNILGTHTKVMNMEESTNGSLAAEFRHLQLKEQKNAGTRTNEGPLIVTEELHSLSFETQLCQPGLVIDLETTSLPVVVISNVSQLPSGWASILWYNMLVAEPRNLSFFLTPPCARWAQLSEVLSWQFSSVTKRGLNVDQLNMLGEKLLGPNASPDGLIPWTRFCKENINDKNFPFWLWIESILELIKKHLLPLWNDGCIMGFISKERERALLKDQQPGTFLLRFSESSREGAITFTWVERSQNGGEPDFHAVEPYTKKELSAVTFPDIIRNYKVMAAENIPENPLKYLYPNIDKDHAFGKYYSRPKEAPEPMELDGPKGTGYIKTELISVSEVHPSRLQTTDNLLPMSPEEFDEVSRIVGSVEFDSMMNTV
Method in brief: (§2)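 MDA-MB-231 cells treated with a range of concentrations for 24 h. RIPA lysates with PMSF, 40 µg protein/lane, on 10% SDS-PAGE, then PVDF. Blocked in 5% milk/TBST for 2 h. Primary antibodies to STAT3, p-STAT3(Y705), STAT1, p-STAT1(Y701), c-Myc and Cyclin D1 overnight at 4 °C; GAPDH as loading control. HRP secondary for 1 h; ECL detection.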

MDA-MB-231 [3] = test: Effect on STAT1 expression in human MDA-MB-231 cells at 0.75 to 3 uM incubated for 24 hrs by Western blot analysis; type: functional, cell-based; settings: dose 0.75-3 µM; method in brief: as §2
[4] = biological target: T2, Signal transducer and activator of transcription 3 (Homo sapiens, UniProt P40763); test: Inhibition of STAT3 in human MDA-MB-231 cells assessed as reduction in Cyclin D1 expression incubated for 24 hrs by Western blot analysis; type: cell-based; settings: dose 0.75-3 µM; method in brief: as §2
[5] = biological target: T2, Signal transducer and activator of transcription 3; test: Displacement of 5-FAM-GpYLPQTV-NH2 from His-tagged STAT3 (unknown origin) (127 to 722 residues) incubated for 30 mins followed by fluorescent peptide probe addition and measured after 1 hr by fluorescence polarization based competition binding assay
[6] = biological target: T2, Signal transducer and activator of transcription 3; test: Inhibition of STAT3 in human MDA-MB-231 cells assessed as reduction in STAT3 Y705 phosphorylation incubated for 24 hrs by Western blot analysis; type: cell-based; settings: dose 0.75-3 µM; method in brief: as §2
[7] = biological target: T2, Signal transducer and activator of transcription 3; test: Inhibition of STAT3 in human MDA-MB-231 cells assessed as reduction in c-myc expression incubated for 24 hrs by Western blot analysis; type: cell-based; settings: dose 0.75-3 µM; method in brief: as §2
MDA-MB-231 [8] = test: Effect on STAT3 expression in human MDA-MB-231 cells at 0.75 to 3 uM incubated for 24 hrs by Western blot analysis; type: functional, cell-based; settings: dose 0.75-3 µM; method in brief: as §2

T2 sequence (P40763 whole entry, the tested form may be a part): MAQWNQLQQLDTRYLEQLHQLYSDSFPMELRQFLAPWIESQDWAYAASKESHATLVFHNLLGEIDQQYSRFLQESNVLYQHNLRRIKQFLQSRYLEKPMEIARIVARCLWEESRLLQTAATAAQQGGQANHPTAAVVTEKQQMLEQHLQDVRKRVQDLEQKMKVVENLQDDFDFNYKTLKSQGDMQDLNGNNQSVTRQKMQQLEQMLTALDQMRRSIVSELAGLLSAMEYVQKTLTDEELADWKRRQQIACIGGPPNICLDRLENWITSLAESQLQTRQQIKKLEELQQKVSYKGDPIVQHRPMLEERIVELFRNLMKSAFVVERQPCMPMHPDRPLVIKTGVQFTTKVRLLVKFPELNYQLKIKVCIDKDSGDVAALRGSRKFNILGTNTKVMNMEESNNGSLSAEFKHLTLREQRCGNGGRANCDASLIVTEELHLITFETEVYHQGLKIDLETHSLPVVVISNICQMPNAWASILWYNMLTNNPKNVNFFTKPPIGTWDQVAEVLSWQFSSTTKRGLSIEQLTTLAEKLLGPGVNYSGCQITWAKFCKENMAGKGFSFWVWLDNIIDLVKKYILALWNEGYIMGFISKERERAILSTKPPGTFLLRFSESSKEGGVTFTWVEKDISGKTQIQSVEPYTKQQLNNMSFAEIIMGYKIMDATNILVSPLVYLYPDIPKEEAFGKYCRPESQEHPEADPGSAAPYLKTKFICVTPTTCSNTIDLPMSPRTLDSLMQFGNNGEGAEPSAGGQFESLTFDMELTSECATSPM

Compound	IC50 (MDA-MB-231 [1]) [nM]	IC50 (HepG2) [nM]	IC50 (MDA-MB-468) [nM]	further results
COc1cc(C)c(NC2=CC(=O)c3cc(C(C)=O)oc3C2=O)c(C)c1	670	2010	1530	–
CC(=O)c1cc2c(o1)C(=O)C(Nc1ccc(F)cc1)=CC2=O	3210	8010	7770	–
CC(=O)c1cc2c(o1)C(=O)C(Nc1cccc(C(F)(F)F)c1)=CC2=O	1510	1990	1160	–
CC(=O)c1cc2c(o1)C(=O)C(Nc1ccc(C)c(C)c1)=CC2=O	2540	8120	1850	–
CC(=O)c1cc2c(o1)C(=O)C(NC1CCCCC1)=CC2=O	2880	6550	4130	–
CC(=O)c1cc2c(o1)C(=O)C(Nc1ccc(N(C)C)cc1)=CC2=O	1530	1510	1830	–
CC(=O)c1cc2c(o1)C(=O)C(NC1CCCC1)=CC2=O	1230	7170	2470	–
COc1ccc(NC2=CC(=O)c3cc(C(C)=O)oc3C2=O)c(C)c1	2460	5900	2920	–
CC(=O)c1cc2c(o1)C(=O)C(NC1CC1)=CC2=O	940	1830	1970	–
CC(=O)c1cc2c(o1)C(=O)c1ccccc1C2=O [NAPABUCASIN]	700	840	–	–
CC(=O)c1cc2c(o1)C(=O)C(Nc1c(C)cccc1C)=CC2=O	1880	8030	3300	–
CC(=O)c1cc2c(o1)C(=O)C(Nc1cc(C)cc(F)c1)=CC2=O	2620	5660	2110	–
CC(=O)c1cc2c(o1)C(=O)C(NC1CCOCC1)=CC2=O	2070	6800	3230	–
CC(=O)c1cc2c(o1)C(=O)C(Nc1ccccc1)=CC2=O	1140	1540	1030	–
CCc1ccccc1NC1=CC(=O)c2cc(C(C)=O)oc2C1=O	2000	3380	2460	–
CC(=O)c1cc2c(o1)C(=O)C(Nc1ccccc1C)=CC2=O	560	1210	730	inhibition [2]: inactive; Activity (MDA-MB-231 [3]): inactive; inhibition [4]: Dose-dependent effect; IC50 [5]: 5550 nM; inhibition ([5]; time 1.5 hrs): Dose-dependent effect; inhibition [6]: Dose-dependent effect; inhibition [7]: Dose-dependent effect; Activity (MDA-MB-231 [8]): inactive
CC(=O)c1cc2c(o1)C(=O)C(Nc1cccc(C)c1)=CC2=O	2620	5500	4540	–
COc1cccc(NC2=CC(=O)c3cc(C(C)=O)oc3C2=O)c1	1480	2360	1550	–
CC(=O)c1cc2c(o1)C(=O)C(NC1CCC1)=CC2=O	4870	6750	8840	–
O=[N+]([O-])c1ccc2c(c1)S(=O)(=O)C=C2	2640	–	1920	–
CC(=O)c1cc2c(o1)C(=O)C(Nc1cccc(F)c1)=CC2=O	3500	5340	2500	–
CC(=O)c1cc2c(o1)C(=O)C(Nc1ccccc1C(F)(F)F)=CC2=O	3120	4040	1750	–
COc1ccccc1NC1=CC(=O)c2cc(C(C)=O)oc2C1=O	920	2410	1050	–
CC(=O)c1cc2c(o1)C(=O)C(Nc1ccc(OC(C)C)cc1)=CC2=O	1110	1040	1180	–
CC(=O)c1cc2c(o1)C(=O)C(Nc1ccc(C)cc1)=CC2=O	900	1850	3120	–
CC(=O)c1cc2c(o1)C(=O)C(Nc1ccc(C(F)(F)F)cc1)=CC2=O	3700	6170	2270	–
CC(=O)c1cc2c(o1)C(=O)C(Nc1ccccc1F)=CC2=O	2340	2550	2000	–
